Measurements taken from ChEMBL document CHEMBL4316598, “Synthesis, antiproliferative and apoptosis induction potential activities of novel bis(indolyl)hydrazide-hydrazone derivatives” (Bioorg Med Chem, 2019).
Active and inactive are the calls of the source. The calls are words filed in the database; no cut-off is given here.

How the values were obtained:
[1] = molecular target: T1, Mitogen-activated protein kinase; ERK1/ERK2 (Homo sapiens) (UniProt P27361+P28482); assay: Induction of ERK/MAPK signal transduction pathway in human MCF7 cells assessed as increase ERK1/2 translocation; type: cell-based
T1 sequence (P27361 whole entry, looked up): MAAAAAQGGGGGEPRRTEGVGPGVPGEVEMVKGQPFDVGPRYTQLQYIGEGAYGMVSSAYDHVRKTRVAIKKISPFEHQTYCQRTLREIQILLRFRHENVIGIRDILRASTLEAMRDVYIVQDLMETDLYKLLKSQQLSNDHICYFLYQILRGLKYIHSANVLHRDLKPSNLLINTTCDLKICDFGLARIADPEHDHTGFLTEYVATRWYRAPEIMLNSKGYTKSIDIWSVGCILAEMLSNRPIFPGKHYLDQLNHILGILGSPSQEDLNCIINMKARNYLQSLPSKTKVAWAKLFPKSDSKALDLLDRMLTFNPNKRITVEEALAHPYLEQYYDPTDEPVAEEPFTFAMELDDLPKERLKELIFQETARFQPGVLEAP
T1 sequence (P28482 whole entry, looked up): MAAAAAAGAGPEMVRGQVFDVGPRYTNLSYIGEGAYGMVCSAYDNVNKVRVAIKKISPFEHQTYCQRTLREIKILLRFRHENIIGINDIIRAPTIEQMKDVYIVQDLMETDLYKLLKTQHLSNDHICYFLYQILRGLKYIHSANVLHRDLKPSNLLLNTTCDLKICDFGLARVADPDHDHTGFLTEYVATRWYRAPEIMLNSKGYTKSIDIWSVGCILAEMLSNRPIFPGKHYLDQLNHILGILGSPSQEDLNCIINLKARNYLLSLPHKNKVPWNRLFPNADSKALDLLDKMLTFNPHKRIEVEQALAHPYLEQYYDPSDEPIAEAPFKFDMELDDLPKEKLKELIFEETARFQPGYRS

MDA-MB-231 = assay: Cytotoxicity against human MDA-MB-231 cells assessed as reduction in cell viability after 4 hrs by MTT assay; type: functional, cell-based
How it was run: (§1)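 MTT: 10,000–20,000 cells/well attached for 16 h, then washed twice with serum-free RPMI. Treated with 1–200 µM for 4 h, 3 parallel runs per concentration. MTT added for 2 h; medium partly removed and isopropanol added. A590 read. Viability = (A treated − A doxorubicin)/(A medium − A doxorubicin)×100. Mean of three experiments, triplicate wells each.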

[2] = molecular target: T1, Mitogen-activated protein kinase; ERK1/ERK2 (Homo sapiens); assay: Activation of ERK1/2 phosphorylation in human HeLa cells assessed as increase in ratio of phosphorylated ERK1/2 to total ERK1/2 level at 5 uM in presence of ERK1/2 inhibitor PD98059 by ELISA; type: cell-based
How it was run: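 Cell-based ELISA: HeLa or MCF-7 cells (20×10^3/well) grown overnight at 37 °C, 5% CO2, treated with 5 μM, then fixed and blocked. Probed with rabbit anti-total and anti-phospho P38, JNK or ERK1/2 (1:100), then HRP anti-rabbit IgG. Result is the phospho/total ratio; inhibitor arms use […], […] or SP600125. n=3.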

MCF7 [3] = assay: Induction of apoptosis in human MCF7 cells assessed as necrotic cells at 1 uM after 8 hrs by annexin-V FITC/propidium iodide staining based flow cytometric analysis relative to control; type: functional
How it was run: (§2)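 Cells were grown in DMEM with 10% heat-inactivated FBS at 37 °C and 5% CO₂, then plated at 500,000 cells/well in 24-well plates. They were treated from a DMSO stock (DMSO ≤0.1%) for 8, 12 or 16 h. After a PBS wash, cells were resuspended in binding buffer (10 mM HEPES pH 7.4, 2.5 mM CaCl₂, 140 mM NaCl, 0.1% BSA), stained 40 min with FITC-annexin V, then with PI, and run on the flow cytometer immediately. Values are the mean of three independent experiments.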

MCF7 [4] = assay: Induction of apoptosis in human MCF7 cells assessed as necrotic cells at 1 uM after 12 hrs by annexin-V FITC/propidium iodide staining based flow cytometric analysis relative to control; type: functional; how it was run: as §2
FaDu = assay: Cytotoxicity against human FADU cells assessed as reduction in cell viability after 4 hrs by MTT assay; type: functional, cell-based
MCF7 [5] = assay: Induction of apoptosis in human MCF7 cells assessed as late apoptotic cells at 1 uM after 16 hrs by annexin-V FITC/propidium iodide staining based flow cytometric analysis relative to control; type: functional; how it was run: as §2
HeLa [6] = assay: Induction of apoptosis in human HeLa cells assessed as late apoptotic cells at 1 uM after 8 hrs by annexin-V FITC/propidium iodide staining based flow cytometric analysis relative to control; type: functional; how it was run: as §2
MCF7 [7] = assay: Induction of apoptosis in human MCF7 cells assessed as early apoptotic cells at 1 uM after 12 hrs by annexin-V FITC/propidium iodide staining based flow cytometric analysis relative to control; type: functional; how it was run: as §2
HeLa [8] = assay: Effect on mitochondrial membrane potential in human HeLa cells assessed as shift change at 5 uM measured over 4 hrs by Rhodamine 123 dye-based fluorescence assay; type: functional, cell-based
How it was run: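 Mitochondrial potential: HeLa or MCF-7 cells treated with 5 µM (final) for 1, 2, 4 and 8 h. Rhodamine 123 added, cells incubated 30 min at 37 °C, washed with PBS, and analysed by flow cytometry. Fluorescence histogram shift is compared with control.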

Homo sapiens = organism: Homo sapiens; assay: (§3) Cytotoxicity against human SW680 cells assessed as reduction in cell viability after 4 hrs by MTT assay; type: functional, cell-based
[9] = as §3; type: functional, cell-based
HeLa [10] = assay: Induction of apoptosis in human HeLa cells assessed as early apoptotic cells at 1 uM after 12 hrs by annexin-V FITC/propidium iodide staining based flow cytometric analysis relative to control; type: functional; how it was run: as §2
MCF7 [11] = assay: Induction of ERK/MAPK signal transduction pathway in human MCF7 cells assessed as increase in c-jun level; type: cell-based
HeLa [12] = assay: Induction of caspase-dependent apoptosis in human HeLa cells assessed as activation of caspase-8 at 1 to 3 uM after 24 hrs by Western blot analysis; type: functional, cell-based
How it was run: (§4)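 Cells were treated at 1, 3 and 5 µM for 24 h at 37 °C. Lysis was in ice-cold Triton X-100 buffer with protease and phosphatase inhibitors; nuclear proteins were extracted separately. Protein was quantified by BCA. Lysates were separated by electrophoresis, transferred to nitrocellulose and blocked in non-fat milk for 1 h. Primary antibody was applied overnight at 4 °C and secondary for 1 h at 28 °C. Detection was by enhanced chemiluminescence.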

HeLa [13] = assay: Induction of caspase-dependent apoptosis in human HeLa cells assessed as activation of caspase-7 at 1 to 3 uM after 24 hrs by Western blot analysis; type: functional, cell-based; how it was run: as §4
MCF7 [14] = assay: Induction of apoptosis in human MCF7 cells assessed as viable cells at 1 uM after 8 hrs by annexin-V FITC/propidium iodide staining based flow cytometric analysis relative to control; type: functional; settings: MCF7, 8 h, read-out: Activity; how it was run: as §2
MCF7 [15] = assay: Induction of ROS generation in human MCF7 cells at 5 uM after 8 hrs by DCFH-DA staining-based fluorescence spectrophotometric analysis relative to control; type: functional
How it was run: (§5)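 DCFH-DA ROS: HeLa or MCF-7 cells at 2×10^6/well cultured 12 h, treated 4 or 8 h; t-BHP (10 μM) is the positive control. DCFH-DA 10 μM added for 10 min at 37 °C, cells washed twice with PBS. Fluorescence read at ex 485/em 520 nm. For the NAC arm, NAC (5 mM) is added to the medium before treatment.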

A549 = assay: Cytotoxicity against human A549 cells assessed as reduction in cell viability after 4 hrs by MTT assay; type: functional, cell-based; how it was run: as §1
HeLa [16] = assay: Induction of apoptosis in human HeLa cells assessed as necrotic cells at 1 uM after 12 hrs by annexin-V FITC/propidium iodide staining based flow cytometric analysis relative to control; type: functional; how it was run: as §2
MCF7 [17] = assay: Induction of ERK/MAPK signal transduction pathway in human MCF7 cells assessed as increase in p53 phosphorylation; type: cell-based
HeLa [18] = assay: Induction of apoptosis in human HeLa cells assessed as viable cells at 1 uM after 16 hrs by annexin-V FITC/propidium iodide staining based flow cytometric analysis relative to control; type: functional; settings: read-out: Activity; how it was run: as §2
HeLa [19] = assay: Induction of apoptosis in human HeLa cells assessed as up-regulation of acetylated p53 level at 5 uM after 24 hrs by sandwich ELISA; type: functional, cell-based
How it was run: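 Cells were treated at 5 µM for 12, 24 and 48 h. Lysis was in ice-cold lysis buffer with 1 mM PMSF (5 min on ice), followed by three freeze-thaw cycles and a 10 min spin at 4 °C. Acetylated and total p53 were measured in the supernatant by kit sandwich ELISA, read at 450 nm. The control index is sample absorbance divided by that of untreated cells at the same time. Values are mean ± SD of triplicate experiments.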

MCF7 [20] = assay: Induction of ROS generation in human MCF7 cells at 5 uM after 4 to 8 hrs in presence of NAC by DCFH-DA staining-based fluorescence spectrophotometric analysis; type: functional, cell-based; how it was run: as §5

Cn1cc(/C=N\NC(=O)c2cn(C)c3ccc(Br)cc23)c2ccccc21
Activity [1]: Active | Activity (MDA-MB-231): Dose-dependent effect | IC50 (MDA-MB-231; MDA-MB-231, 4 h): 5.49 µM | Activity [2]: inactive | Activity (MCF7 [3]): 0.33% | Activity (MCF7 [4]): 2.61% | Activity (FaDu): Dose-dependent effect | IC50 (FaDu): 9.64 µM | Activity (MCF7 [5]): 58.43% | Activity (HeLa [6]): 11.5% | Activity (MCF7 [7]): 21.18% | Activity (HeLa [8]): Active | Activity (Homo sapiens): Dose-dependent effect | IC50 [9]: 2.77 µM | Activity (HeLa [10]): 33.51% | Activity (MCF7 [11]): Active | Activity (HeLa [12]): inactive | Activity (HeLa [13]): inactive | viability at 1 µM (MCF7 [14]): 93.4% | Activity (MCF7 [15]): 48.3% | Activity (A549): Dose-dependent effect | IC50 (A549; Homo sapiens, A549, 4 h, read-out: IC50): 0.793 to 5.49 µM | Activity (HeLa [16]): 0.3% | Activity (MCF7 [17]): Active | viability at 1 µM (HeLa [18]): 14.3% | Activity (HeLa [19]): Active | Activity (MCF7 [20]): inactive
